# Compound activity (PubChem)
# GSK3A inh – blocks human GSK-3 alpha kinase. P49840. ADP-Glo luminescence, 60 min. inhibition, % at 10 µM. 0.1% of 320,000 active. AID 2650;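 active = more than half of replicates show inhibition above 20%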;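 also: GST-tagged GSK-3 alpha with peptide substrate and 25 µM ATP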
# Target sequence (P49840 whole entry, looked up): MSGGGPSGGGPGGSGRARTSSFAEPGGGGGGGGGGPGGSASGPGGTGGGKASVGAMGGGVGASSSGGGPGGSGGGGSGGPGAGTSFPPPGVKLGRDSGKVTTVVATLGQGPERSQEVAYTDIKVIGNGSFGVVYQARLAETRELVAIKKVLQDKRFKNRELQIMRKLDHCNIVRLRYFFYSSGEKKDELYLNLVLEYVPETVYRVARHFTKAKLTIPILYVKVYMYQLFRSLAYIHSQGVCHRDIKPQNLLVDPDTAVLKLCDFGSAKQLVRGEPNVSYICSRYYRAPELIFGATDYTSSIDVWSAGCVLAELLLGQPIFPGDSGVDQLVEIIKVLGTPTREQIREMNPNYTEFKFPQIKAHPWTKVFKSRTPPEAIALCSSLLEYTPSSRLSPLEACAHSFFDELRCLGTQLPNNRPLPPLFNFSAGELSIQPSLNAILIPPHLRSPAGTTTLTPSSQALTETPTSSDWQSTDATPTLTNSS
# DYRK1A inh – inhibitors of rat Dyrk1A kinase. inhibition, % at 12.5 µM. 0.43% of 310,000 active. ADP-Glo luminescence, NFATc1 peptide; in the data active = inhibition above about 50%
# GSK3B inh – inhibitors of human GSK3beta kinase. 0.038% of 300,000 active. GST-GSK3beta kinase, ADP-Glo luminescence, 60 min; stronger effect = lower value. P49841. activity score (negative = inhibition), % at 10 µM;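 active = more than half of replicate wells score below -50%, meaning over 50% inhibition versus plate controls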
#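 test system = GST-tagged human GSK3beta kinase, cell-free | reagent = 25 µM ATP with peptide substrate | dosing = one dose of 10 µM per compound | schedule = 60 min reaction, RT | detection = luminescent ADP-Glo measurement of ADP formed | control set = DMSO neutral wells and GW8510 at 20 µM as positive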
# STK33 inh – human STK33 kinase inhibition; Q9BYT3; purified STK33, MBP phosphorylation, ADP-Glo luminescence; inhibition, % at 10 µM; 0.073% of 320,000 active; AID 2661;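 active = inhibition at or above 25%, using the most active replicate where run in duplicate; inactive = inhibition below 25%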
# Hits are given with their value; i = inactive; nt = no result shown. The sample as a whole holds a higher share of hits than the screen did.
SMILES,GSK3A inh,DYRK1A inh,GSK3B inh,STK33 inh
CCN(CC)Cc1cc2[nH]c3c4ccc(Cl)cc4ncc3c2cc1OC,nt,nt,-52,nt
O=C(CSc1ccccn1)Nc1nonc1[N+](=O)[O-],nt,i,i,nt
CC(C)CNc1nc(N)c([N+](=O)[O-])c(NC2CCCCC2)n1,i,i,i,i
COCc1c(C(=O)N/N=C/c2ccncc2)nnn1-c1nonc1N,i,i,i,i
O=C(Nc1sccc1C(=O)N1CCOCC1)c1cccnc1,54,i,i,i
O=C1c2ccccc2C(=O)c2c(O)c(O)cc(O)c21,nt,i,nt,nt
CN(C)CCCN(C(=O)C1COc2ccccc2O1)c1nc2cc3c(cc2s1)OCO3 (configuration not stated),i,nt,i,i
CC(=O)c1cc(O)c2ccccc2c1O,i,62,i,i
Cc1cn(C2OC(CC(=O)Oc3ccccc3)C(O)C2O)c(=O)[nH]c1=O (configuration not stated),52,i,i,i
CCOC(=O)C1=C(C)NC2=C(C(=O)CC(C)(C)C2)C1c1ccc(O)c(OCC)c1 (configuration not stated),i,i,i,i
CCCC1=C(C(=O)OCC)C(c2sccc2C)n2ncnc2N1 (configuration not stated),78,i,i,i
COc1cc(/C=N/Nc2ccc(C(F)(F)F)cn2)ccc1O,i,i,i,28
COc1cccc2c1cc1c(=O)n(CC(=O)NCCCN3CCCCC3)nc(C)n12,i,i,-60,i
N#C/C(=C\c1ccc(O)c(Br)c1)C(=O)NCc1ccccc1,i,86,i,i
CC(=O)c1coc2c1cc(O)c1ccccc12,i,i,i,i
CCOc1cc(C2C3=C(CC(C)(C)CC3=O)Nc3n[nH]c(C)c32)ccc1O (configuration not stated),94,i,-61,i
O=C(Nc1ccccc1C(=O)N1CCOCC1)c1cccnc1,i,i,i,i
CC1=C(C(=O)OC(C)C)C(c2c[nH]c3ccccc23)n2ncnc2N1 (configuration not stated),93,i,i,i
CN(C)c1nc2sc3c(c2c(=O)n1C)CC(C)(C)OC3,i,i,i,38
Cc1cc(C)n(CCC(=O)N=Nc2c(O)[nH]c3ccc(Br)cc23)n1,73,i,i,i
Cc1cccc(NS(=O)(=O)c2cccc(C(=O)NCCCN3CCOCC3)c2)c1,i,i,i,i
N#Cc1c2n(c3c(=S)nc[nH]c13)CCCCC2,102,i,-92,i
COc1ccc(CNc2ncnc3cc(Cl)ccc23)cc1OC,nt,i,i,nt
Cc1ccc(CSc2nnc(SCC(=O)N/N=C/c3ccc(C(=O)O)cc3)s2)cc1,i,i,i,i
COc1cccc(-n2sc3c(c2=S)-c2cc(OC)ccc2NC3(C)C)c1,i,i,i,i
SMILES,GSK3A inh,DYRK1A inh,GSK3B inh,STK33 inh
CN(C)CCCNc1nc(N)c([N+](=O)[O-])c(NC2CCCCC2)n1,98,i,-81,i
CC(C)(C)OC(=O)C[C@H]1C/C=C\C[C@H](CC(=O)NCCO)C(=O)N[C@@H](c2ccccc2)COC1=O,i,i,nt,i
CCc1ccc(CNC(=O)c2ccc3nc(C4CCCCC4)oc3c2)nc1,i,i,i,i
O=C(CSc1nnc(SCc2ccccc2)s1)N/N=C/c1ccc(C(=O)O)cc1,53,i,i,i
Cc1cc(O)ccc1NS(=O)(=O)c1ccc2c3c(cccc13)C(=O)N2,i,i,i,41
COc1cc(/C=C2\SC(=Nc3ccc(Cl)c(C(=O)O)c3)NC2=O)c(Br)c(Br)c1O,i,65,i,35
Nc1nc(NCCOCCO)nc(NC2CCCCC2)c1[N+](=O)[O-],52,i,i,i
CCOC(=O)C1=C(C)Nc2ncnn2C1c1c[nH]c2ccccc12 (configuration not stated),71,i,-74,i
CCCCC(CC)CO (configuration not stated),nt,i,nt,nt
CC1=CC(C)(C)[N+](C)(C)c2ccccc21,i,i,i,i
Cc1ccc(-c2ccc(OC(=O)c3ccc(=O)[nH]c3)c(C)c2)cc1,i,i,i,i
Nc1nc(NCCO)nc(NC2CCCCC2)c1[N+](=O)[O-],86,i,i,i
COc1ccc(C(=O)N2CCN(c3ccc(C)cc3)CC2)cc1OC,i,i,i,i
CC1(C)Oc2ccc(C(=O)NNC(=O)Nc3ccccc3)cc2NC1=O,i,i,i,i
Cc1cc(-c2ccc(N=Nc3c(S(=O)(=O)O)cc4cc(S(=O)(=O)O)cc(N)c4c3O)c(C)c2)ccc1N=Nc1c(S(=O)(=O)O)cc2cc(S(=O)(=O)O)cc(N)c2c1O,i,nt,nt,66
COc1ccc(Cc2nnc(SCC(=O)Nc3cc(Cl)ccc3C)[nH]c2=O)cc1,i,i,i,i
